# TAAR1 agonist: human TAAR1 agonism | Q96RJ0 | 360,000 compounds, 0.99% hits | activation, % at 3 µM | CHO RD-HGA16 TAAR1, Fluo-8 calcium fluorescence; vehicle wells 0%, saturating PEA agonist 100%;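 active means activation above the mean activation of all test compounds in the run plus 3 SD, cut at about 38% in these data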
# Target sequence (Q96RJ0 whole entry, looked up): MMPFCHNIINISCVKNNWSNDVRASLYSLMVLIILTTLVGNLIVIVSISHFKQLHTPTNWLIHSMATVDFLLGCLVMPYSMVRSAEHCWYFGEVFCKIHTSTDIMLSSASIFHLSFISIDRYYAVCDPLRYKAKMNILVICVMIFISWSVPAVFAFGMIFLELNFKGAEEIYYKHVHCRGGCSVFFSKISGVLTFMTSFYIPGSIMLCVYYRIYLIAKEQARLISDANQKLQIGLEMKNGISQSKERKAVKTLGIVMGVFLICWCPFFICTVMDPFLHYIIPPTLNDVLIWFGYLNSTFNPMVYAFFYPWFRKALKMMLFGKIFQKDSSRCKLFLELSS
#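 Test system: RD-HGA16 (CHO) cells co-expressing Gα16 and hTAAR1 / Benchmarks: DMSO vehicle as 0%, PEA at EC100 as 100% / Repeats: no replicates (n 1) / Measure: % activation from peak over basal fluorescence ratio, DMSO-to-PEA scaled / Timing: 17-24 h plating, Fluo-8 75 min 37 °C, 30 min RT / Technique: kinetic Fluo-8 calcium fluorescence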
# CHO parental Ca: counter-screen for OX1R antagonists: effect in parental CHO cells; parental CHO-K1, ATP-induced calcium, Fluo-8 fluorescence; 330,000 compounds, 0.63% hits; inhibition, % at 5.6 µM;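 active means inhibition above that plate's mean sample inhibition plus 3 SD, cut at about 26% in these data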
#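 Assay system – parental CHO cells · Reagent – ATP stimulus · Detection – intracellular calcium via Fluo-8 no-wash fluorescent dye · Evaluation – percent inhibition of ATP-evoked calcium rise, normalized to controls · Controls – ATP wells versus no-ATP DMSO wells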
# OX1R antag-1: blocks the human orexin 1 receptor | O43613 | CHO/OX1R cells, Fluo-8 calcium fluorescence, orexin A | inhibition, % at 5 µM | 330,000 compounds, 0.43% hits | AID 434989;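 active means inhibition above its plate's threshold, mean inhibition of all tested compounds on the plate plus 3 SD, cut at about 37% in these data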
# GPR7 antagonist: antagonists of human GPR7 (neuropeptides B/W receptor 1); GPR7-expressing cells, fluorescence antagonist assay; inhibition, % at 4.4 µM; 290,000 compounds, 1.1% hits; in the data active means inhibition above about 16%, passing the limit was not always enough;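 further: cells stimulated with the agonist NPW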
# TAAR1 antag: human TAAR1 antagonism; Q96RJ0; CHO RD-HGA16 TAAR1, Fluo-8 calcium fluorescence, antagonist; inhibition, % at 3 µM; 360,000 compounds, 1.5% hits; AID 624466;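 active means inhibition above a per-plate cutoff, the mean inhibition of test compounds on that plate plus 3 SD, cut at about 49% in these data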
#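 Test system – hTAAR1-expressing CHO RD-HGA16 cells, Gα16-coupled · Also added – β-PEA at EC80 concentration, post-compound challenge · Compound – 3 µM, single point · Incubation – dye loading 75 min at 37 °C, then 30 min room temperature · Measured by – Fluo-8 intracellular calcium dye fluorescence, real-time kinetic reads · Benchmarks – vehicle and agonist controls · Replicates – singlicate, one well per test compound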
# OX1R antag-2: blocks the human orexin 1 receptor; O43613; OX1R-expressing cells, FRET antagonist read-out; inhibition, % at 6.6 µM; 330,000 compounds, 1.8% hits; in the data active means inhibition mostly above about 38%, no sharp cut-off; inactive means mostly below about 40%
# GPR7 antag cf: human GPR7 antagonism, confirmation assay; shares compounds with GPR7 antagonist; AID 1952; inhibition, % at 4.4 µM; 2,400 compounds, 52% hits; GPR7-expressing cells, calcium fluorescence antagonist mode; in the data active means inhibition above about 24%;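 further: stimulated with the GPR7 agonist NPW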
# MCHR1 antag: antagonizes human MCHR1, a GPR7 antagonist counter-screen; inhibition, % at 4.4 µM; 2,400 compounds, 62% hits; AID 2148; shares compounds with GPR7 antagonist; MCHR1-expressing cells, fluorescence antagonist assay; in the data active means inhibition above about 22%
# TAAR1 ag confirm: confirmation of human TAAR1 agonists; shares compounds with TAAR1 agonist; CHO RD-HGA16 TAAR1, Fluo-8 calcium fluorescence; scaled: DMSO 0%, maximal phenethylamine 100%; activation, % at 3 µM; 2,400 compounds, 82% hits; AID 651783;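 active means activation above a cutoff set at the run's mean compound activation plus 3 SD, cut at about 39% in these data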
# Ga16 ag counter: nonselective agonist in parental cells, TAAR1 agonist counter-screen; shares compounds with TAAR1 agonist; 2,400 compounds, 50% hits; CHO-Ga16 parental, Fluo-8 calcium fluorescence; normalized to maximal ATP response, DMSO zero; activation, % at 3 µM;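 active means activation above the run cutoff, the mean activation over all tested wells plus 3 SD, cut at about 12% in these data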
# TAAR1 desensitize: TAAR1 response desensitization, agonist counter-screen | 2,400 compounds, 46% hits | CHO RD-HGA16 hTAAR1, Fluo-8 calcium, beta-PEA response inhibition | inhibition, % at 3 µM | shares compounds with TAAR1 agonist;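 active means inhibition above the run cutoff, the mean inhibition of all test compounds plus 3 SD, cut at about 49% in these data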;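 further: beta-PEA stimulus applied at its EC80; loss of beta-PEA calcium signal after compound pretreatment read as receptor desensitization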
# Ga16 antag count: counter-screen for TAAR1 agonists: nonselective Ga16 antagonists; CHO-Ga16 ATP-induced calcium, Fluo-8 fluorescence; 2,400 compounds, 39% hits; inhibition, % at 3 µM; shares compounds with TAAR1 agonist;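 active means inhibition above the plate's mean compound inhibition plus 3 SD, computed per plate, cut at about 22% in these data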
# Hits are given with their value; - = inactive; . = no result shown. In the library only some 4.6% were active in any assay of this set; here they are far more common.
SMILES,TAAR1 agonist,CHO parental Ca,OX1R antag-1,GPR7 antagonist,TAAR1 antag,OX1R antag-2,GPR7 antag cf,MCHR1 antag,TAAR1 ag confirm,Ga16 ag counter,TAAR1 desensitize,Ga16 antag count
CCCCOc1ccc(Br)cc1/C(C)=N/NC1=NCCN1,58,-,-,24,-,-,36,60,66,-,-,-
CCc1noc(C)c1C(=O)NCCc1ccc(Cl)cc1,-,-,-,.,-,-,.,.,.,.,.,.
O=[N+]([O-])c1ccccc1Oc1ncccc1[N+](=O)[O-],-,-,-,-,-,-,.,.,.,.,.,.
CC(C)(C)OC(=O)C[C@H]1C/C=C\C[C@@H](CC(=O)N[C@@H](CO)Cc2ccccc2)C(=O)NCCOC1=O,-,-,-,.,-,-,.,.,.,.,.,.
COC(CN(C)S(=O)(=O)c1cc2c3c(c1)CCN3C(=O)CC2)OC,-,-,-,-,-,-,.,.,.,.,.,.
CSc1ccccc1NC(=O)CO/N=C(\C)c1cc2ccccc2o1,-,-,-,-,-,-,.,.,.,.,.,.
Cc1cc(C)c(OCC(=O)Nc2ccccc2N2CCOCC2)c(C)c1,61,41,44,26,55,-,59,70,43,34,56,52
CCN(Cc1ccccc1)C(=O)CN1C(=O)c2ccccc2S1(=O)=O,-,-,-,.,-,-,.,.,.,.,.,.
COC(=O)C(NC(=O)c1ccccc1Cl)(Nc1ncc(S(=O)(=O)c2ccc([N+](=O)[O-])cc2)s1)C(F)(F)F (stereo not drawn),87.8,-,-,34.3,-,-,55.9,42.5,57.2,26.8,-,28.6
CC(=O)Nc1ccc(Sc2ncccc2C(=O)Nc2ccc(F)cc2)cn1,174.1,71.8,101.3,62.3,104.1,-,97.8,97.7,149.6,112.7,105.5,88.7
Cc1c(Cl)cccc1Nc1nc(N)nc(CN2CCc3ccccc3C2)n1,-,-,-,-,-,-,.,.,.,.,.,.
CN(C)c1ncnc2c1C(c1ccccc1)C(C)(C)O2 (stereo not drawn),-,.,.,.,-,.,.,.,.,.,.,.
CCOC(=O)C1CCN(C(=O)COc2ccc(Br)cc2Br)CC1,-,-,-,-,-,-,.,.,.,.,.,.
CCc1ccc(Cn2nnc(C(=O)Nc3ccc(OC)cc3OC)c2N)cc1,72,-,-,25,-,-,42,-,60,22,-,-
CC(C)CN1C(=O)C(=O)N(CC(=O)NCCCc2ccccc2)C1=O,-,.,.,.,-,.,.,.,.,.,.,.
Cc1cc(C)nc(/N=C(\N)Nc2ccc(CC(=O)OC(C)C)cc2)n1,108.6,40.7,67.2,97.0,100.8,-,95.4,96.8,119.7,85.4,106.4,97.0
C=CCSc1nc2sc(C)c(C)c2c(=O)n1N,-,-,-,-,-,-,.,.,.,.,.,.
COC(=O)C(/C=N/OCc1ccc([N+](=O)[O-])cc1)NC(=O)c1cccc(Cl)c1 (stereo not drawn),95,-,-,38,88,-,65,50,94,51,78,41
O=C(COc1ccc2ccccc2c1)N/N=C/C1CC=CCC1 (stereo not drawn),-,-,-,-,-,-,.,.,.,.,.,.
CCc1ccc(NC(=O)C(CC)c2ccccc2)cc1 (stereo not drawn),71,39,-,31,-,-,58,60,67,38,65,39

# Compound activity as filed in PubChem BioAssay.
